ChEMBL document CHEMBL4308922, “Design and Evaluation of Heterobivalent PAR1-PAR2 Ligands as Antagonists of Calcium Mobilization” (ACS Med Chem Lett, 2019)
Blank lines part the entries; values can stand above or below the compound they belong to. Calls of active or inactive are those of the source. No cut-off for these calls is given here.

Assays:
[1] = molecular target: Proteinase-activated receptor 2 (Homo sapiens) (UniProt P55085); test: (§1) Antagonist activity at PAR2 in human MDA-MB-231 cells assessed as inhibition of SLIGKV-NH2-induced intracellular calcium mobilization preincubated for 15 mins followed by SLIGKV-NH2 addition by Fluo-4-AM dye based fluorescence assay; format: functional, cell-based
Procedure, shortened: (§2)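 Confluent adherent cells (~48 h growth in 96-well plates) loaded with Fluo-4/AM calcium dye; antagonist added before PAR2 agonist SLIGKV-NH2 at 5 μM. IC50 from four-variable nonlinear regression of concentration–response data, N = 3 on one plate, SEM error bars.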

[2] = molecular target: Proteinase-activated receptor 2 (Homo sapiens) (UniProt P55085); test: (§3) Antagonist activity at PAR2 in human EAhy926 cells assessed as inhibition of SLIGKV-NH2-induced intracellular calcium mobilization preincubated for 15 mins followed by SLIGKV-NH2 addition by Fluo-4-AM dye based fluorescence assay; format: functional, cell-based; procedure, shortened: as §2
Homo sapiens = species on record: Homo sapiens; test: (§4) Antagonist activity at PAR1/PAR2 in human EAhy926 cells assessed as inhibition of SFLLRN-NH2-induced intracellular calcium mobilization preincubated for 15 mins followed by SFLLRN-NH2 addition by Fluo-4-AM dye based fluorescence assay; format: cell-based
Procedure, shortened: (§5)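 Cells cultured to confluence over ~48 h in 96-well plates, Fluo-4/AM loaded; antagonist added, then PAR1/2 agonist SFLLRN-NH2 at 3.16 μM. Curves from triplicate wells on a single plate fitted by four-variable nonlinear regression for IC50; SEM reported.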

[3] = molecular target: T1, Proteinase-activated receptor 1 (Homo sapiens) (UniProt P25116); test: (§6) Antagonist activity at PAR1 in human EAhy926 cells assessed as inhibition of TFLLRN-NH2-induced intracellular calcium mobilization preincubated for 15 mins followed by TFLLRN-NH2 addition by Fluo-4-AM dye based fluorescence assay; format: functional, cell-based
T1 sequence (whole entry): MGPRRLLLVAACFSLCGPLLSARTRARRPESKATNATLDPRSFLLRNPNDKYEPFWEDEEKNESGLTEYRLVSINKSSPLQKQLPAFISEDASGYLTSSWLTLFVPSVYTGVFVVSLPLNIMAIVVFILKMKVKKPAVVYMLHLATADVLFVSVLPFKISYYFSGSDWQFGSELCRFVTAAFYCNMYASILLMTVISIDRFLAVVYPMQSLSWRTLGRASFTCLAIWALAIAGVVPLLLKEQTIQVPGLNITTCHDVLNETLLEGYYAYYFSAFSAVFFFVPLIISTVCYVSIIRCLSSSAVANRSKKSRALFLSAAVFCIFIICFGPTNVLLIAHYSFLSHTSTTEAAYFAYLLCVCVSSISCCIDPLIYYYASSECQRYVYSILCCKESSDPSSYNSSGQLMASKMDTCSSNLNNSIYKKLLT
Procedure, shortened: (§7)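 Adherent cells grown in 96-well plates to confluence (~48 h), loaded with Fluo-4/AM; antagonist added, then PAR1 agonist TFLLRN-NH2 at 5 μM. Concentration–response curves from N = 3 on a single plate, fitted by four-variable nonlinear regression to give IC50; errors as SEM.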

[4] = molecular target: T2, Proteinase-activated receptor 2 (Homo sapiens, UniProt P55085); test: as §1; format: functional, cell-based; procedure, shortened: as §2
T2 sequence (P55085 whole entry): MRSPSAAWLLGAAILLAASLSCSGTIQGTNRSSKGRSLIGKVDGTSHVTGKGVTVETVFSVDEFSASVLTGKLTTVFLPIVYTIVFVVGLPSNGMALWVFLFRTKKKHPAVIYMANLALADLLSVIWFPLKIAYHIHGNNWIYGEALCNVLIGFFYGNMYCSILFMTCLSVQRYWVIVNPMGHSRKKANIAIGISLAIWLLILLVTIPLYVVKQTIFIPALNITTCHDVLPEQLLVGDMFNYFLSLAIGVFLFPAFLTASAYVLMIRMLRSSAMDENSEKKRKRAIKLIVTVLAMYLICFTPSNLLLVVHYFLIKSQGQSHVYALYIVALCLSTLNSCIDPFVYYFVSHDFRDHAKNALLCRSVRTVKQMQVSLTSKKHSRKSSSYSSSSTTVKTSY

[5] = molecular target: Proteinase-activated receptor 2 (Homo sapiens) (UniProt P55085); test: (§8) Antagonist activity at PAR2 in human EAhy926 cells assessed as inhibition of trypsin-induced intracellular calcium mobilization preincubated for 15 mins followed by trypsin addition by Fluo-4-AM dye based fluorescence assay; format: functional, cell-based
Procedure, shortened: (§9)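 Fluo-4/AM-loaded confluent cells; antagonist added before 5 nM trypsin as PAR2-activating protease; calcium mobilization concentration–response fitted for IC50.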

[6] = molecular target: T2, Proteinase-activated receptor 2; test: as §3; format: functional, cell-based; procedure, shortened: as §2
[7] = molecular target: T3, Proteinase-activated receptor 1 (Homo sapiens, UniProt P25116); test: (§10) Antagonist activity at PAR1 in human EAhy926 cells assessed as inhibition of thrombin-induced intracellular calcium mobilization preincubated for 15 mins followed by thrombin addition by Fluo-4-AM dye based fluorescence assay; format: functional, cell-based
T3 sequence (P25116 whole entry): T1 sequence (whole entry)
Procedure, shortened: (§11)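 Fluo-4/AM-loaded confluent EA.hy926 monolayers; antagonist added before 1 nM thrombin as activating protease; calcium mobilization curves fitted for IC50.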

[8] = molecular target: T3, Proteinase-activated receptor 1; test: (§12) Antagonist activity at PAR1 in human MDA-MB-231 cells assessed as inhibition of TFLLRN-NH2-induced intracellular calcium mobilization preincubated for 15 mins followed by TFLLRN-NH2 addition by Fluo-4-AM dye based fluorescence assay; format: functional, cell-based; procedure, shortened: as §7
[9] = as §4; format: cell-based; details: EA.hy 926; procedure, shortened: as §5
[10] = Half life in mouse plasma at 10 uM by LC-MS/MS analysis; format: ADME, cell-free
[11] = (§13) Antagonist activity at PAR1/PAR2 in human MDA-MB-231 cells assessed as inhibition of SFLLRN-NH2-induced intracellular calcium mobilization preincubated for 15 mins followed by SFLLRN-NH2 addition by Fluo-4-AM dye based fluorescence assay; format: cell-based; procedure, shortened: as §5
[12] = molecular target: T3, Proteinase-activated receptor 1; test: as §6; format: functional, cell-based; procedure, shortened: as §7
[13] = molecular target: T1, Proteinase-activated receptor 1 (Homo sapiens); test: as §10; format: functional, cell-based; procedure, shortened: as §11
[14] = molecular target: T2, Proteinase-activated receptor 2; test: as §8; format: functional, cell-based; procedure, shortened: as §9
[15] = molecular target: T1, Proteinase-activated receptor 1 (Homo sapiens); test: as §12; format: functional, cell-based; procedure, shortened: as §7
MDA-MB-231 = test: as §13; format: cell-based; procedure, shortened: as §5

SMILES: CC1(C)CN(C(=O)[C@H]2CC[C@H](C(=O)O)CC2)CCN1C(=O)c1cn2nc(-c3ccc(F)cc3)cc(-c3ccc(F)cc3)c2n1
inhibition [1]: Active | inhibition [2]: Active

SMILES: CC(C)c1cc(-c2ccc(F)cc2)nn2cc(C(=O)N3CCN(C(=O)CCC(=O)NCCCCCC(=O)NCCOCCOCCOCCOCCOCCOCCOCCOCCOCCOCCOCCOCCOCCOCCOCCOCCOCCOCCOCCOCCOCCOCCOCCN=[N+]=[N-])CC3(C)C)nc12
inhibition [1]: inactive | inhibition [2]: inactive

SMILES: COCc1cn(CCOCCOCCOCCOCCOCCOCCOCCOCCOCCOCCNC(=O)CCC(=O)N2CCN(C(=O)c3cn4nc(-c5ccc(F)cc5)cc(C(C)C)c4n3)C(C)(C)C2)nn1
IC50 [4]: 860 nM | inhibition (Homo sapiens): inactive | inhibition [5]: inactive | IC50 [6]: 7 µM

SMILES: CC1(C)CN(C(=O)[C@H]2CC[C@H](C(=O)NCCOCCOCCOCCOCCOCCOCCn3cc(CCC(=O)NCC[C@H](NC(=O)[C@H](Cc4ccc(F)c(F)c4)NC(=O)Nc4ccc5c(CN6CCCC6)nn(Cc6c(Cl)cccc6Cl)c5c4)C(=O)NCc4ccccc4)nn3)CC2)CCN1C(=O)c1cn2nc(-c3ccc(F)cc3)cc(-c3ccc(F)cc3)c2n1
inhibition (Homo sapiens): Active | inhibition [2]: Active | inhibition [3]: Active

SMILES: CC1(C)CN(C(=O)[C@H]2CC[C@H](C(=O)NCCOCCOCCOCCOCCOCCOCCOCCOCCn3cc(CCC(=O)NCC[C@H](NC(=O)[C@H](Cc4ccc(F)c(F)c4)NC(=O)Nc4ccc5c(CN6CCCC6)nn(Cc6c(Cl)cccc6Cl)c5c4)C(=O)NCc4ccccc4)nn3)CC2)CCN1C(=O)c1cn2nc(-c3ccc(F)cc3)cc(-c3ccc(F)cc3)c2n1
inhibition (Homo sapiens): Active | inhibition [2]: Active | inhibition [3]: Active

SMILES: NCCOCCOCCOCCOCCOCCOCCOCCOCCn1cc(CCC(=O)NCC[C@H](NC(=O)[C@H](Cc2ccc(F)c(F)c2)NC(=O)Nc2ccc3c(CN4CCCC4)nn(Cc4c(Cl)cccc4Cl)c3c2)C(=O)NCc2ccccc2)nn1
inhibition [13]: Active | IC50 [8]: 10 nM | IC50 [9]: 74 nM | IC50 [12]: 97 nM

SMILES: CC(C)c1cc(-c2ccc(F)cc2)nn2cc(C(=O)N3CCN(C(=O)CCC(=O)O)CC3(C)C)nc12
IC50 [4]: 480 nM | IC50 [14]: 2 nM | IC50 [6]: 0.1 µM

SMILES: NCC[C@H](NC(=O)[C@H](Cc1ccc(F)c(F)c1)NC(=O)Nc1ccc2c(CN3CCCC3)nn(Cc3c(Cl)cccc3Cl)c2c1)C(=O)NCc1ccccc1 [RWJ-58259]
IC50 [8]: 5 nM

Second part, led by results:

inhibition [2]: Active | inhibition [3]: Active
SMILES: CC1(C)CN(C(=O)[C@H]2CC[C@H](C(=O)NCCOCCOCCOCCOCCOCCOCCOCCOCCOCCOCCn3cc(CCC(=O)NCC[C@H](NC(=O)[C@H](Cc4ccc(F)c(F)c4)NC(=O)Nc4ccc5c(CN6CCCC6)nn(Cc6c(Cl)cccc6Cl)c5c4)C(=O)NCc4ccccc4)nn3)CC2)CCN1C(=O)c1cn2nc(-c3ccc(F)cc3)cc(-c3ccc(F)cc3)c2n1
inhibition (Homo sapiens): Active

IC50 [7]: 360 nM | IC50 [8]: 140 nM | IC50 [4]: 3500 nM | IC50 [9]: 150 nM | inhibition [5]: inactive | IC50 [6]: 3.3 µM | half-life at 10 µM [10]: 336 min | IC50 [11]: 3.3 µM | IC50 [12]: 180 nM
SMILES: CC(C)c1cc(-c2ccc(F)cc2)nn2cc(C(=O)N3CCN(C(=O)CCC(=O)NCCOCCOCCOCCOCCOCCOCCOCCOCCOCCOCCOCCOCCOCCOCCOCCOCCOCCOCCOCCOCCOCCOCCOCCn4cc(CCC(=O)NCC[C@H](NC(=O)[C@H](Cc5ccc(F)c(F)c5)NC(=O)Nc5ccc6c(CN7CCCC7)nn(Cc7c(Cl)cccc7Cl)c6c5)C(=O)NCc5ccccc5)nn4)CC3(C)C)nc12

IC50 [9]: 3000 nM | IC50 [6]: > 50 µM | IC50 [12]: 30 nM
SMILES: CC(C)c1cc(-c2ccc(F)cc2)nn2cc(C(=O)N3CCN(C(=O)CCC(=O)NCCOCCOCCOCCOCCOCCOCCn4cc(CCC(=O)NCC[C@H](NC(=O)[C@H](Cc5ccc(F)c(F)c5)NC(=O)Nc5ccc6c(CN7CCCC7)nn(Cc7c(Cl)cccc7Cl)c6c5)C(=O)NCc5ccccc5)nn4)CC3(C)C)nc12

IC50 [9]: 3000 nM | IC50 [6]: > 50 µM | IC50 [12]: 130 nM
SMILES: CC(C)c1cc(-c2ccc(F)cc2)nn2cc(C(=O)N3CCN(C(=O)CCC(=O)NCCOCCOCCOCCOCCOCCOCCOCCOCCn4cc(CCC(=O)NCC[C@H](NC(=O)[C@H](Cc5ccc(F)c(F)c5)NC(=O)Nc5ccc6c(CN7CCCC7)nn(Cc7c(Cl)cccc7Cl)c6c5)C(=O)NCc5ccccc5)nn4)CC3(C)C)nc12

IC50 [9]: > 50000 nM | IC50 [6]: > 50 µM | IC50 [12]: 40 nM
SMILES: CC(C)c1cc(-c2ccc(F)cc2)nn2cc(C(=O)N3CCN(C(=O)CCC(=O)NCCOCCOCCOCCOCCOCCOCCOCCOCCOCCOCCn4cc(CCC(=O)NCC[C@H](NC(=O)[C@H](Cc5ccc(F)c(F)c5)NC(=O)Nc5ccc6c(CN7CCCC7)nn(Cc7c(Cl)cccc7Cl)c6c5)C(=O)NCc5ccccc5)nn4)CC3(C)C)nc12

inhibition [15]: inactive | inhibition [1]: inactive | inhibition [2]: inactive | inhibition [3]: inactive
SMILES: CC(C)c1cc(-c2ccc(F)cc2)nn2cc(C(=O)N3CCN(C(=O)CCC(=O)NCCCCC(=O)NCCOCCOCCOCCOCCOCCOCCOCCOCCOCCOCCOCCOCCOCCOCCOCCOCCOCCOCCOCCOCCOCCOCCOCCn4cc(CCC(=O)NCC[C@H](NC(=O)[C@H](Cc5ccc(F)c(F)c5)NC(=O)Nc5ccc6c(CN7CCCC7)nn(Cc7c(Cl)cccc7Cl)c6c5)C(=O)NCc5ccccc5)nn4)CC3(C)C)nc12
inhibition (Homo sapiens): inactive | inhibition (MDA-MB-231): inactive
